From PubChem BioAssay
The full list was thinned out, with hits kept by preference.
CHOP inhibitor: inhibitors of CHOP promoter induction, primary screen, cell-based, unfolded protein response, luciferase reporter | hit rate 3.8% among 220,000 | AID 2732, 2010 | inhibition, % at 10 µM | CHO-K1 CHOP-promoter luciferase, tunicamycin-induced, 15-18 h;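 active = compounds that reduced the stress-induced luciferase reporter signal by more than about 70% of percent inhibition, limit read from the data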
XBP1 UPR activ: activators of adaptive XBP1 UPR arm, primary screen, cell-based, CHO-XBP1 luciferase reporter, luminescence, uHTS; IRE1-XBP1 UPR activation; percent of tunicamycin response, DMSO as zero; activation, % at 20 µM; hit rate 0.33% among 330,000; AID 463104, 2010;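 active = versus positive control, 20 µM dose yields 30% or more activation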
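Material: CHO-XBP1 cells stably carrying IRE1-XBP1-driven luciferase reporter / Amount: 1000 cells per well / Compound: 20 µM, 1% DMSO / Times: 6 h treatment, 37 °C / Detection: luciferase luminescence / Measure: % activation of reporter signal versus tunicamycin and DMSO controls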
PvdQ acylase: P. aeruginosa PvdQ acylase inhibitors, primary screen, biochemical, fluorescence, plate reader and imaging, single point | purified PvdQ acylase | AID 488965, 2010 | inhibition, % at 10 µM | PvdQ acylase [Pseudomonas aeruginosa LESB58] | hit rate 0.063% among 340,000; in the data active = inhibition above about 30%, passing the limit was not always enough
CHOP UPR activ: activators of apoptotic CHOP UPR arm, primary screen, cell-based, CHO-CHOP luciferase reporter, luminescence, uHTS; UPR activation; percent of tunicamycin response over DMSO baseline; AID 449763, 2010; hit rate 0.34% among 330,000; activation, % at 10 µM;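 active = at 10 µM dose, activation of 40% or more, normalized to positive control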
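Evaluation: % reporter activation, DMSO baseline versus tunicamycin full activation; System: CHO-CHOP luciferase reporter cell line; Input: 500 cells/well; Incubation: 6 h compound treatment, 37 °C; Measured by: Steady-Glo luciferase luminescence; Dosing: one dose, 10 µM in 0.5% DMSO; Buffer or medium: F12 medium, 10% FBS; Benchmarks: positive tunicamycin 10 µg/mL, negative DMSO alone.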
UPR CHOP confirm: activators of apoptotic CHOP UPR arm, confirmation, cell-based, CHO-CHOP luciferase reporter, single concentration; CHO-CHOP cells, CHOP-luciferase reporter luminescence; percent of tunicamycin response, DMSO as zero; shares compounds with CHOP UPR activ; activation, % at 10 µM; hit rate 64% among 1,000; in the data active = activation above about 33%
Hits are given with their value.

Results for O=C(NCCCC(NC(=O)OCc1ccccc1)C(=O)O)OCc1ccccc1 (centres undefined) ?
XBP1 UPR activ: inactive; PvdQ acylase: inactive; CHOP UPR activ: inactive

What do the screens show for `COC(=O)C1=C(CS(=O)(=O)c2ccccc2)NC(=O)NC1c1ccc(O)cc1` (centres undefined)?
XBP1 UPR activ: inactive; PvdQ acylase: inactive; CHOP UPR activ: inactive

Results for Oc1c(Cl)cc(CN2CCOCC2)c2cccnc12 ?
XBP1 UPR activ: inactive; PvdQ acylase: inactive; CHOP UPR activ: 134.3; UPR CHOP confirm: 127.8

What do the screens show for `Oc1ccc(CN2CCN(Cc3ccccc3)CC2)c2cccnc12`?
CHOP inhibitor: inactive; XBP1 UPR activ: inactive; PvdQ acylase: inactive; CHOP UPR activ: 71; UPR CHOP confirm: 94

What do the screens show for `CC(C)CNC(=O)COC(=O)c1n[nH]c2ccccc12`?
CHOP inhibitor: inactive; XBP1 UPR activ: inactive; PvdQ acylase: inactive; CHOP UPR activ: inactive

How did CCOC(=O)c1cnc(-n2nc(C)cc2C)nc1NNc1ncc(-c2ccccc2)cn1 do in these assays?
CHOP inhibitor: inactive; XBP1 UPR activ: inactive; CHOP UPR activ: inactive

What do the screens show for `C=CCn1c(O)c(N=NC(=S)Nc2ccccc2F)c2cc(S(=O)(=O)N3CCOCC3)ccc21`?
CHOP inhibitor: inactive; XBP1 UPR activ: inactive; PvdQ acylase: inactive; CHOP UPR activ: 88; UPR CHOP confirm: 121

Results for CN1CCN(Cc2cc(COCc3ccccc3)c3cccnc3c2O)CC1 ?
XBP1 UPR activ: inactive; PvdQ acylase: inactive; CHOP UPR activ: 131; UPR CHOP confirm: 54

How did O=[N+]([O-])c1ccc(NC(=S)NCCc2ccccc2)cc1 do in these assays?
CHOP inhibitor: inactive; XBP1 UPR activ: inactive; PvdQ acylase: inactive; CHOP UPR activ: inactive

What do the screens show for `C/C(C=O)=C/c1ccccc1`?
XBP1 UPR activ: inactive; PvdQ acylase: inactive; CHOP UPR activ: inactive

How did Cc1ccc2c(c1)-c1c(ssc1=S)C(C)(C)N2C(=O)c1ccco1 do in these assays?
CHOP inhibitor: inactive; XBP1 UPR activ: inactive; PvdQ acylase: inactive; CHOP UPR activ: inactive

What do the screens show for `COc1cccc(CN(C)C(=O)CN2C(=O)NC(c3ccccc3)(c3ccccc3)C2=O)c1OC`?
XBP1 UPR activ: inactive; PvdQ acylase: inactive; CHOP UPR activ: inactive

Results for O=S(=O)(NC1CC1)c1ccc(S(=O)(=O)N2CCN3CCCC3C2)cc1 (centres undefined) ?
CHOP inhibitor: inactive; XBP1 UPR activ: inactive; PvdQ acylase: inactive; CHOP UPR activ: inactive

How did COc1ccc(S(=O)(=O)N2CCN(C(=O)c3cc(C)on3)CC2)cc1 do in these assays?
XBP1 UPR activ: inactive; PvdQ acylase: inactive; CHOP UPR activ: inactive

How did CCn1c(CSc2nc3ccccc3s2)nnc1SCC(=O)c1ccc(O)c(O)c1 do in these assays?
CHOP inhibitor: inactive; XBP1 UPR activ: inactive; PvdQ acylase: inactive; CHOP UPR activ: 47.1; UPR CHOP confirm: inactive

Results for O=C(Nc1ccccn1)c1cc2cc([N+](=O)[O-])ccc2s1 ?
CHOP inhibitor: inactive; XBP1 UPR activ: inactive; PvdQ acylase: inactive; CHOP UPR activ: inactive

Results for O=C(Cc1ccc(F)cc1)NC1CCSC1=O (centres undefined) ?
CHOP inhibitor: inactive; XBP1 UPR activ: inactive; PvdQ acylase: inactive; CHOP UPR activ: 40.9; UPR CHOP confirm: inactive

What do the screens show for `O=C(Nc1ccc2oc(-c3ccc4ccccc4c3)nc2c1)c1ccc2c(c1)OCCO2`?
CHOP inhibitor: inactive; XBP1 UPR activ: 200.2; PvdQ acylase: inactive; CHOP UPR activ: 40.4; UPR CHOP confirm: 105.1

How did CCOc1cc(/C=N\NC(=O)c2ccc(NC(=O)CC)cc2)ccc1OC(=O)c1ccccc1 do in these assays?
CHOP inhibitor: 74.8; XBP1 UPR activ: inactive; PvdQ acylase: inactive; CHOP UPR activ: 56.7; UPR CHOP confirm: inactive

Results for O=C1C(=O)c2c(C(=O)c3ccccc3)coc2-c2ccccc21 ?
CHOP inhibitor: inactive; XBP1 UPR activ: inactive; PvdQ acylase: inactive; CHOP UPR activ: 47.7; UPR CHOP confirm: inactive

Results for O=C(CCC(=O)Nc1ccc(Cl)cc1Cl)N/N=C/c1ccc([N+](=O)[O-])o1 ?
CHOP inhibitor: inactive; XBP1 UPR activ: inactive; CHOP UPR activ: 193; UPR CHOP confirm: 107

What do the screens show for `Cc1[nH]c2ccccc2c1C(=O)CN1C(=O)C(=O)N(CCC2=CCCCC2)C1=O`?
XBP1 UPR activ: inactive; PvdQ acylase: inactive; CHOP UPR activ: inactive

What do the screens show for `O=C(O)/C=C/C(=O)c1ccc2c(c1)CCc1ccccc1-2`?
XBP1 UPR activ: inactive; PvdQ acylase: inactive; CHOP UPR activ: 126; UPR CHOP confirm: inactive

Results for Cc1cc(F)c(F)c(C(=O)N2C(C)CCCC2C)c1Cl (centres undefined) ?
CHOP inhibitor: inactive; XBP1 UPR activ: inactive; PvdQ acylase: inactive; CHOP UPR activ: inactive

Results for N=C1/C(=C/c2cccn2-c2ccc([N+](=O)[O-])cc2)C(=O)N=C2SC=CN12 ?
CHOP inhibitor: inactive; XBP1 UPR activ: inactive; PvdQ acylase: inactive; CHOP UPR activ: 54; UPR CHOP confirm: inactive

How did COC(=O)C(=Cc1ccc(OCc2ccc([N+](=O)[O-])cc2)c(OC)c1)C(=O)OC do in these assays?
CHOP inhibitor: inactive; XBP1 UPR activ: inactive; PvdQ acylase: inactive; CHOP UPR activ: 334; UPR CHOP confirm: 106

What do the screens show for `CC1=CC(C)(C)Nc2ccc(OC(=O)CN3C(=O)CCC3=O)cc21`?
CHOP inhibitor: inactive; XBP1 UPR activ: inactive; PvdQ acylase: inactive; CHOP UPR activ: 86.8; UPR CHOP confirm: 92.0

Results for O=C(CC12CC3CC(CC(Br)(C3)C1)C2)NC1CCCC1 ?
XBP1 UPR activ: inactive; PvdQ acylase: inactive; CHOP UPR activ: inactive

What do the screens show for `O=C(CCl)Nc1cc(S(=O)(=O)N2CCCCCC2)ccc1Cl`?
CHOP inhibitor: 77.9; XBP1 UPR activ: inactive; PvdQ acylase: inactive; CHOP UPR activ: 82.7; UPR CHOP confirm: 70.3

What do the screens show for `O=C(Nc1ccc(O)c2c(=O)cc(-c3cccc(Cl)c3)oc12)c1ccccc1Cl`?
CHOP inhibitor: inactive; XBP1 UPR activ: inactive; PvdQ acylase: inactive; CHOP UPR activ: 52.3; UPR CHOP confirm: 46.3

How did O=[N+]([O-])c1ccc(Sc2cccc3cccnc23)c([N+](=O)[O-])c1 do in these assays?
CHOP inhibitor: inactive; XBP1 UPR activ: inactive; PvdQ acylase: inactive; CHOP UPR activ: 256.0; UPR CHOP confirm: 158.2

Results for COc1ccc(CCNC(=O)CCNC(=O)c2ccco2)cc1 ?
XBP1 UPR activ: inactive; PvdQ acylase: inactive; CHOP UPR activ: inactive

How did COc1ccc(/C=C/c2ccc3cccc(O)c3n2)c(OC)c1OC do in these assays?
XBP1 UPR activ: inactive; PvdQ acylase: inactive; CHOP UPR activ: 135.3; UPR CHOP confirm: inactive

How did COc1ccc(NC(=S)NC(=O)C2CCC2)cc1 do in these assays?
XBP1 UPR activ: inactive; PvdQ acylase: inactive; CHOP UPR activ: inactive
